Key:
[1] = biological target: T1, S1P3 (Homo sapiens, UniProt Q99500); assay: Ligand-induced ERK phosphorylation; format: cell-based; conditions: for ERK phosphorylation response: WT S1P3 Jump-In CHO cells
Procedure, shortened: (§1)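 Jump-In TI CHO-K cells carrying N-terminal triple-HA-tagged WT or point-mutant S1P3, stably retargeted and selected 4 weeks with blasticidin 10 μg/mL. Serum-starved 4 h, then exposed 5 min to increasing agonist. For antagonism, 1 uM antagonist was added 15 min beforehand or premixed with agonist. Phospho-p44/42 MAPK (Thr202/Tyr204) measured by sandwich ELISA; EC50 fitted from dose-response curves.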

[2] = biological target: WT, W256L, and F263L mutant S1P3 (Homo sapiens, UniProt Q99500); assay: [33P]S1P radioligand binding and competition, Jump-In CHO cells; conditions: 0.1 nM [33P]S1P, W256L and F263L Jump-In cell lines (all cell lines)
Procedure, shortened: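 Jump-In TI CHO-K cells (5 × 105) stably expressing WT, W256L or F263L S1P3, serum-starved 4 h. Incubated 30 min at 4 °C with 0.1 nM [33P]S1P plus increasing competitor in 20 mM Tris-HCl pH 7.5, NaCl, NaF, EDTA, Na3VO4, 0.5% fatty-acid-free BSA and protease inhibitors. Washed three times cold, lysed in 0.5% SDS, scintillation-counted. Normalized to each line's uncompeted binding (100%).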

[3] = system: full panel of S1P receptors; assay: Profiling against the full panel of S1P receptors; format: cell-based; conditions: Supporting Table S3
[4] = Solubility; format: physicochemical
[5] = Stability in biological systems; format: in vitro ADME
[6] = system: panel of 55 GPCRs, ion channels, and transporters; assay: Ricerca profiling panel
[7] = biological target: R114A mutant S1P3 (Homo sapiens, UniProt Q99500, R114A); assay: ERK phosphorylation, R114A mutant S1P3 Jump-In CHO cells; format: cell-based; conditions: R114A mutant vs WT
Procedure, shortened: as §1

[8] = biological target: M98A mutant S1P3 (Homo sapiens, UniProt Q99500, M98A); assay: ERK phosphorylation, M98A mutant S1P3 Jump-In CHO cells; format: cell-based
Procedure, shortened: as §1

[9] = biological target: T2, F263L S1P3 (Homo sapiens, UniProt Q99500, F263L); assay: ERK phosphorylation, F263L mutant S1P3; format: cell-based; conditions: ERK phosphorylation assay, vs WT
Procedure, shortened: as §1

[10] = biological target: W256L S1P3 (Homo sapiens, UniProt Q99500, W256L); assay: ERK phosphorylation, W256L mutant S1P3; format: cell-based; conditions: ERK phosphorylation assay, vs WT
Procedure, shortened: as §1

[11] = biological target: T2, F263L S1P3; assay: MAPmates multiplex assay pERK1/2; format: cell-based
[12] = biological target: T1, S1P3; assay: Receptor assays coupled to Gi and Gq; format: cell-based; conditions: ERK phosphorylation, calcium flux, β-arrestin, NFAT-β-lactamase assays
[13] = biological target: T1, S1P3; assay: S1P3-NFAT β-lactamase reporter; format: cell-based; conditions: S1P3-CHO cells, calcium flux dependent β-lactamase assay
Procedure, shortened: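 CHO cells stably expressing human S1P3 and an NFAT-β-lactamase reporter, plated at 1 × 10^6/mL in phenol red-free DMEM with 0.5% charcoal/dextran FBS and held overnight at 37°C, 5% CO2. S1P dilution series plus six fixed allosteric-agonist levels (EC0–EC80), single-agonist controls, 4 h at 37°C. β-Lactamase FRET substrate with probenecid added, 2 h at room temperature. Read at ex 405 / em 535 and 460 nm. Mean ± SEM.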

[14] = system: S1P1; conditions: read-out: S1P1 EC50; in vitro; cited from earlier work
[15] = system: S1P2; conditions: read-out: S1P2 EC50; in vitro; cited from earlier work
[16] = system: S1P4; conditions: read-out: S1P4 EC50; in vitro; cited from earlier work
[17] = system: S1P5; conditions: read-out: S1P5 EC50; in vitro; cited from earlier work
[18] = ERK phosphorylation, SPM-242 at 1 uM

T1 sequence (Q99500 whole entry): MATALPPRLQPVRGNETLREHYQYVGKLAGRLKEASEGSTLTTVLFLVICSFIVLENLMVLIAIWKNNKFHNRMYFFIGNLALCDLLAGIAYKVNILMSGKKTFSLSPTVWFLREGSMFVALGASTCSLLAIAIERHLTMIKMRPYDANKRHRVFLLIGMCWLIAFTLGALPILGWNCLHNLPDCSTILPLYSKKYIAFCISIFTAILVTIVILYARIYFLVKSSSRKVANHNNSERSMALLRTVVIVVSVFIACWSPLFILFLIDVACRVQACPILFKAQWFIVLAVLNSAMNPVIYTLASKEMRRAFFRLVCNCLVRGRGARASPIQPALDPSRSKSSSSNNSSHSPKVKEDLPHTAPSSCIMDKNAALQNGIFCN
Chain of WT, W256L, and F263L mutant S1P3 (Q99500 whole entry W256L/F263L): as the sequence (Q99500 whole entry) above, with W256L, F263L counted along it
T2 sequence (Q99500 whole entry F263L): as the sequence (Q99500 whole entry) above, with F263L counted along it
Chain of M98A mutant S1P3 (Q99500 whole entry M98A): as the sequence (Q99500 whole entry) above, with M98A counted along it
Chain of R114A mutant S1P3 (Q99500 whole entry R114A): as the sequence (Q99500 whole entry) above, with R114A counted along it
Chain of W256L S1P3 (Q99500 whole entry W256L): as the sequence (Q99500 whole entry) above, with W256L counted along it

SMILES | right-shift of the concentration response curve of S1P [1, 18] [fold] | shift of the concentration response curve of CYM-5541 [1, 18] [fold] | competition for [33P]S1P binding [2] | selectivity among S1P receptors [3] | solubility [4] | stability of phosphate-ester bond [5] | ERK phosphorylation response [1] | agonist efficacy: maximum level of ERK phosphorylation compared with S1P ([1]; WT S1P3 Jump-In stable CHO cells) | activity in Ricerca profiling panel [6] | ERK phosphorylation response [7] | ERK phosphorylation response [8] | effect of F263L mutation on ligand-induced receptor activation [9] | effect of W256L mutation on ligand-induced receptor activation [10] | receptor activation (pERK1/2) compared to WT S1P3 [11] | signalling bias compared to S1P [12] | response on co-application of S1P and CYM-5541 [13] | EC50 [14] [µM] | EC50 [15] [µM] | EC50 [16] [µM] | EC50 [17] [µM]
NC(CO)(CCc1ccc(Sc2cccc(O)c2)cc1Cl)COP(=O)(O)O (single isomer, unassigned; (+)) [SPM-242, (+)-2-amino-4-(2-chloro-4-((3-hydroxyphenyl)thio)phenyl)-2-(hydroxymethyl)butyl dihydrogen phosphate] | 152 | 6 | reversed [^33P]S1P binding competitively in a dose dependent manner | selective for S1P3 | low solubility | extremely labile |  |  |  |  |  |  |  |  |  |  |  |  |  | 
O=C(c1cc(C2CC2)on1)N(C1CCCCC1)C1CCCCC1 [CYM-5541, N,N-dicyclohexyl(5-cyclopropylisoxazol-3-yl)carboxamide] |  |  | unable to compete |  | low solubility |  | agonist dose-dependent ERK phosphorylation | full agonist | no significant activities | comparable for WT and R114A | agonist dose-dependent ERK phosphorylation | shifted CYM-5541-induced receptor activation | did not affect | significantly diminished receptor activation | no such differences were observed | additive and no synergy was observed | > 10 | > 50 | > 50 | > 25
CCCCCCCCCCCCC/C=C/[C@@H](O)[C@@H](N)COP(=O)(O)O [S1P, Sphingosine 1-phosphate, reference compound] |  |  | competitively reversed in a dose dependent manner |  |  |  | agonist dose-dependent ERK phosphorylation |  |  | unable to respond | agonist dose-dependent ERK phosphorylation | not S1P-induced activation | did not affect |  |  |  |  |  |  | 

Source: article PMC3528827 (ACS chemical biology, 2012)
